Assay outcomes from PubChem.
This is a sample that favours compounds with a hit; in the whole collection about 3.7% have one here.
Cl transport mod = KCC2 cotransporter modulators, thallium flux, primary screen, cell-based, HEK293 KCC2, FluoZin-2 fluorescence, MLSMR | KCC2 cells, thallium flux FluoZin-2 fluorescence | B-score of Tl+ flux slope (higher = more flux/activation; lower = inhibition) at 10 µM | hit rate 2.2% among 190,000 | Solute carrier family 12 member 5 (Homo sapiens), Q9H2X9;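 active means thallium flux slope and its plate-corrected score both differing from the plate sample mean at a set confidence after two filtering rounds, in either direction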;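 further: slope of fluorescence scaled to starting intensity during 10 to 20 s after thallium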
PKD1 inh = inhibitors of human PKD1 kinase, biochemical, fluorescence polarization. AID 797, 2007. PKD1 kinase fluorescence polarization assay. inhibition, % (concentration not given with the values). hit rate 0.056% among 200,000; in the data active means inhibition above about 50%
Target sequence (Q15139 whole entry, looked up): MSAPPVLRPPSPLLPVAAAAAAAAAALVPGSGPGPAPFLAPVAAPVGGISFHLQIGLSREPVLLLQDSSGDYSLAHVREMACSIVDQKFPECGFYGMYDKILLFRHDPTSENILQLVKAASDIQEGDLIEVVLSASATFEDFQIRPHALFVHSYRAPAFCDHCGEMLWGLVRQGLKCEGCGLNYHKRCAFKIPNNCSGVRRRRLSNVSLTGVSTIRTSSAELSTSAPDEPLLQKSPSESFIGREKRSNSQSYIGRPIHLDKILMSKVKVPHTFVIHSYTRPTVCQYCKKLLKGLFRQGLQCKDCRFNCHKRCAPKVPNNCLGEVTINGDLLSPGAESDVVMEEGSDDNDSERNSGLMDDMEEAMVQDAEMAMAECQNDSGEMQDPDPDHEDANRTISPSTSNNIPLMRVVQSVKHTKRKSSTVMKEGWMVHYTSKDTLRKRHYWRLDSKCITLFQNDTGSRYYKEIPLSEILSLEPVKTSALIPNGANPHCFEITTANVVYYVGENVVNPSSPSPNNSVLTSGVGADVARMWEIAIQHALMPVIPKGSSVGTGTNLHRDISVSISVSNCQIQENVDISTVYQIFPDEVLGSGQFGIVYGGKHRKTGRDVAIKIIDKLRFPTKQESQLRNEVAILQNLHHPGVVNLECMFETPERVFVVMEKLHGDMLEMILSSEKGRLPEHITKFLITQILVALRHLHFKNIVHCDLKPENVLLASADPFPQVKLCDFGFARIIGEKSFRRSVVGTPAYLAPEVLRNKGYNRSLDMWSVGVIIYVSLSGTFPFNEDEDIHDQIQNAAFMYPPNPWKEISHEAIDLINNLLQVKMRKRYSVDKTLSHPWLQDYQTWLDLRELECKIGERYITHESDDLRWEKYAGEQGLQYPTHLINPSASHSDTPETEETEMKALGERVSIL
Mdm2 ligase inh = MDM2-luciferase reporter signal enhancers, primary screen, MDM2 E3 ligase inhibitor project, cell-based, luminescence, 1536-well; E3 ubiquitin-protein ligase Mdm2 (Homo sapiens), Q00987; cell-based MDM2 ubiquitination luciferase reporter, 2 h; 0 = plate control, 100 = twice control, blank-subtracted; signal enhancement, % at 5 µM; hit rate 0.11% among 210,000; AID 1230, 2008;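 active means signal enhancement of 30% or more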;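 further: luminescence tracks abundance of the self-degrading MDM2-luciferase fusion protein; higher signal means inhibition of MDM2 E3 ligase activity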
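System: stable MDM2–luciferase fusion reporter cells / Input: 2000 cells seeded into each well / Schedule: 4 h settle plus 2 h compound, 37 °C / Compound: single-point 5 µM / Buffer or medium: cells held in DMEM / Benchmarks: control and blank well means / Evaluation: percent signal gain over controls, blank-subtracted / Measured by: luciferase luminescence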
m-calpain inh = inhibitors of pig calpain II, primary screen, biochemical, fluorogenic peptide substrate, 1536-well | purified calpain II, 30 min | inhibition, % at 16 µM | hit rate 0.37% among 220,000 | AID 1236, 2008;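 active means inhibition above about 50%, limit read from the data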
ROMK mod = ROMK potassium channel modulators, primary screen, cell-based, thallium flux, MLSMR library; hit rate 2% among 130,000; Tet-inducible ROMK, thallium flux fluorescence; actives lie on both sides; B-score at 10 µM; ATP-sensitive inward rectifier potassium channel 1 (Homo sapiens), P48048;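 active means signal ratio slope over the read window, or its plate-corrected B-score, at least 3 SD from the plate mean, either direction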;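 further: B-score of the F/F0 ratio slope over 7 to 12 s after thallium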
Arbovirus anti = antivirals against arbovirus infection, primary screen, cell-based, full library, 10K replicate subset; arbovirus infection cell-based antiviral screen; AID 1251, 2008; hit rate 0.37% among 200,000; inhibition, % at 10 µM; in the data active means inhibition above about 30%
KCC2 secondary = KCC2 modulators in sodium-free buffer, confirmation, cell-based, HEK293 KCC2, thallium flux, secondary assay | shares compounds with Cl transport mod | FluoZin2 fluorescence; hits give high values | normalised thallium flux (F/F0 slope) at 10 µM | hit rate 15% among 3,700 | AID 1713, 2009;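 active means thallium flux slope above the same plate's solvent-only control mean plus 3 SD; inconclusive means the two replicate wells disagree; inactive means no significant difference from solvent-only control wells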
KCC2 bumet counter = thallium flux persisting under bumetanide in KCC2 cells, confirmation, counter-screen for KCC2 modulator project, cell-based, HEK293 KCC2, FluoZin2, secondary assay 3. hit rate 49% among 3,700. shares compounds with Cl transport mod. HEK293-KCC2 + bumetanide/ouabain; hits give high values. normalized thallium flux at 10 µM;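 active means thallium entry rate above the same plate's blocked-transporter control wells by more than 3 SD; inconclusive means the two repeat wells disagree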;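 further: raw slope of fluorescence over initial fluorescence between 10 and 20 s after thallium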
KCC2 sec2 = KCC2 modulators without ouabain present, confirmation, cell-based, HEK293 KCC2, thallium flux, FluoZin2, secondary assay 2; AID 1715, 2009; hit rate 23% among 3,700; shares compounds with Cl transport mod; normalized thallium flux at 10 µM; thallium flux FluoZin2 fluorescence; actives lie on both sides; F/F0 rise rate, 10–20 s post-thallium;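 active means thallium flux slope more than 3 SD above or below the plate's solvent-only control mean, mostly below; inconclusive means the two repeat wells disagreed; inactive means no significant shift from solvent-only controls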
HEK counter1 = thallium flux modulation in parental HEK cells, confirmation, counter-screen for KCC2 modulator project, cell-based, counterscreen 1. shares compounds with Cl transport mod. HEK293 parental cells, thallium flux FluoZin2, ouabain; baseline-ratio fluorescence slope, 10–20 s after thallium. thallium flux rate (normalised fluorescence) at 10 µM. hit rate 46% among 3,700. AID 1716, 2009;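 active means thallium flux rate significantly above the same plate's solvent-only control wells, beyond their mean plus 3 SD; inconclusive means the two replicate wells gave conflicting results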
KCC2 retest ouab = KCC2 inhibitors and activators, ouabain retest, confirmation, HEK-KCC2 cells; shares compounds with Cl transport mod; HEK293-KCC2, thallium flux FluoZin2 fluorescence; bidirectional: low = inhibitor, high = activator; raw Tl+ flux slope (below DMSO = inhibition, above = activation) at 10 µM; hit rate 48% among 3,700; AID 1717, 2009;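 active means thallium flux slope beyond 3 SD from same-plate DMSO control mean in most replicates, usually higher, sometimes lower; inconclusive means repeat tests gave conflicting results; inactive means no significant difference from controls in most replicates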;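 further: slope of initial-normalized fluorescence between seconds 10 and 20 after thallium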
HEK counter2 = native HEK Tl+ uptake effects, second counter-screen – HEK cells, counterscreen 2, counter-screen for KCC2 modulator project, confirmation. HEK293 parental, thallium flux FluoZin-2 fluorescence slope. AID 1718, 2009. shares compounds with Cl transport mod. hit rate 33% among 3,700. thallium flux slope at 10 µM;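 active means thallium flux slope above the same plate's solvent-control mean plus 3 SD in both duplicate wells; inconclusive means duplicate wells that disagreed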;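 further: run without ouabain in cells lacking the KCC2 cotransporter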
Large screens that a line does not name were inactive (follow-up assays come after a bar, where shown).

CN1/C(=C/C(=O)C2CCC2)Sc2ccccc21	Cl transport mod -4.56 (no result: ROMK mod) | KCC2 secondary inactive | KCC2 bumet counter inactive | KCC2 sec2 0.0216 | HEK counter1 inactive | KCC2 retest ouab 0.0139 | HEK counter2 inactive
Cc1nnc(NC(=O)c2ccc3ccccc3n2)s1	none
CC(C)NS(=O)(=O)c1ccc(NC(=O)NC2CCCCC2)cc1	none (no result: ROMK mod)
CCC(Cc1ccccc1)n1c(=S)[nH]c2ccccc2c1=O (stereo unspecified)	Cl transport mod 50.2 | KCC2 secondary 0.0192 | KCC2 bumet counter 0.15 | KCC2 sec2 inactive | HEK counter1 0.0594 | KCC2 retest ouab 0.0876 | HEK counter2 0.0166
CCOCCCNC(=O)CN1C(=O)/C(=C\c2ccc(C)cc2)Sc2ccccc21	none
COc1ccc(NC(=S)NC(=O)/C=C/c2ccco2)cc1	Cl transport mod 4.4 | KCC2 secondary inactive | KCC2 bumet counter 0.016 | KCC2 sec2 inactive | HEK counter1 inconclusive | KCC2 retest ouab inconclusive | HEK counter2 inactive
Cc1cc(C)c(C#N)c(OCC(=O)c2ccccc2)n1	none | KCC2 secondary inactive | KCC2 bumet counter inactive | KCC2 sec2 inconclusive | HEK counter1 inactive | KCC2 retest ouab inactive | HEK counter2 inactive
CNC(=O)c1nn(-c2ccc(Cl)cc2)ccc1=O	none (no result: ROMK mod)
COc1cccc(CNC(=O)c2cc3oc4ccccc4c3n2C)c1OC	Cl transport mod 7.5 (no result: ROMK mod) | KCC2 secondary inactive | KCC2 bumet counter inactive | KCC2 sec2 inactive | HEK counter1 inactive | KCC2 retest ouab inactive | HEK counter2 inactive
COc1ccc(-c2cc(C(F)(F)F)c3c(=O)n(-c4ccccc4)[nH]c3n2)cc1	Cl transport mod -5.2 (no result: ROMK mod) | KCC2 secondary inactive | KCC2 bumet counter inactive | KCC2 sec2 inactive | HEK counter1 inactive | KCC2 retest ouab 0.018 | HEK counter2 inactive
O=C1c2cccc3c([N+](=O)[O-])ccc(c23)C(=O)N1Cc1cccnc1	Cl transport mod -5 | KCC2 secondary 0.0041 | KCC2 bumet counter inconclusive | KCC2 sec2 0.026 | HEK counter1 0.0058 | KCC2 retest ouab 0.014 | HEK counter2 0.0084
O=C(Nc1ccccc1Cl)N1CCN(c2ccc3nnc(-c4ccc(F)cc4)n3n2)CC1	Cl transport mod -3.9 (no result: ROMK mod) | KCC2 secondary inactive | KCC2 bumet counter inactive | KCC2 sec2 inactive | HEK counter1 0.0093 | KCC2 retest ouab inactive | HEK counter2 inactive
COc1ccc(-c2noc(=O)n2CC(=O)N2CCC(Cc3ccccc3)CC2)cc1	Cl transport mod -4.73 | KCC2 secondary inactive | KCC2 bumet counter 0.00326 | KCC2 sec2 0.0226 | HEK counter1 0.00521 | KCC2 retest ouab 0.0131 | HEK counter2 0.00751
Cc1cc(N)n2ncc(-c3ccc(Cl)cc3)c2n1	none (no result: ROMK mod)
CCOc1ccc(-c2nc(-c3cccs3)c(CC(=O)O)s2)cc1OC	Cl transport mod -3.1 | KCC2 secondary inactive | KCC2 bumet counter 0.0058 | KCC2 sec2 inactive | HEK counter1 inactive | KCC2 retest ouab inactive | HEK counter2 inactive
O=C(NCc1ccccn1)C(=O)N/N=C/c1ccc2c(c1)OCO2	none (no result: ROMK mod)
C[C@H](NC(=O)OCc1ccccc1)C(=O)NNC(=O)[C@H](Cc1ccccc1)NC(=O)OC(C)(C)C	none (no result: PKD1 inh, ROMK mod, Arbovirus anti)
O=C(Cn1nc(CNc2ccc(Cl)cc2)[n+]2c1CCCCC2)c1ccccc1	none (no result: ROMK mod)
S=c1[nH]nc(COc2ccccc2)n1/N=C/c1ccco1	none (no result: ROMK mod)
Cc1ccc(/C=C2/Sc3ccccc3N(CC(=O)NCCCOC(C)C)C2=O)cc1	Cl transport mod -3.34 | KCC2 secondary inactive | KCC2 bumet counter inactive | KCC2 sec2 inconclusive | HEK counter1 inactive | KCC2 retest ouab 0.0141 | HEK counter2 inactive
O=C(CNC(=S)N(CCCN1CCOCC1)Cc1cccs1)NC1CCCCC1	none
CCOC(=O)CSc1nc2ccccc2c(=O)n1CCCCCC(=O)NCc1ccco1	Cl transport mod -4.1 (no result: ROMK mod) | KCC2 secondary inactive | KCC2 bumet counter inconclusive | KCC2 sec2 inactive | HEK counter1 inactive | KCC2 retest ouab inactive | HEK counter2 inactive
CCN=C1SC(CC(=O)Nc2ccccc2)C(=O)N1CC (stereo unspecified)	none (no result: ROMK mod)
NC(=O)NC(c1ccc(Cl)cc1)c1ccccc1Cl (stereo unspecified)	none (no result: PKD1 inh, ROMK mod, Arbovirus anti)
S=C(Nc1ccccn1)NC1CCCCC1	Cl transport mod 3.49 (no result: PKD1 inh, Arbovirus anti) | KCC2 secondary inactive | KCC2 bumet counter 0.00631 | KCC2 sec2 inactive | HEK counter1 inactive | KCC2 retest ouab inactive | HEK counter2 inactive
COc1cc(C(=O)NNC(=S)NC(=O)c2ccc(Cl)cc2)cc(OC)c1OC	Cl transport mod 13 | KCC2 secondary 0.017 | KCC2 bumet counter 0.028 | KCC2 sec2 inactive | HEK counter1 0.017 | KCC2 retest ouab 0.033 | HEK counter2 0.012
COc1ccc(-c2cc(C(F)(F)F)c(C#N)c(=O)[nH]2)cc1	none (no result: PKD1 inh, ROMK mod, Arbovirus anti)
CC/C(Cc1ccccc1)=N\NC(=O)c1cc([N+](=O)[O-])cc([N+](=O)[O-])c1	Cl transport mod 33 | KCC2 secondary 0.018 | KCC2 bumet counter 0.067 | KCC2 sec2 inconclusive | HEK counter1 0.033 | KCC2 retest ouab 0.045 | HEK counter2 0.018
O=C(c1ccc(COc2ccccc2Br)cc1)N1CCCCC1	none
